Format in all cases: functional, cell-based
Assay [1] deals with SW480. The experiment in a line: Cytotoxicity against human SW480 cells assessed as decrease in cell viability after 48 hrs by MTS assay. The following applies: SW480, 48 h. The method, boiled down:
(§1)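 Cells kept in RPMI-1640 or DMEM with 10% FBS, 37 °C, 5% CO2. Seeded at 1 × 10^5 cells/mL; adherent lines left 12 h to attach, suspension cells (HL-60) seeded just before dosing. Triplicate wells at various concentrations for 48 h; MTS then 4 h at 37 °C; lysis in 20% SDS/50% DMF; OD 490 nm. IC50 by Reed and Muench method.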
(Tetrazolium dyes change colour on reduction, which living cells bring about.)

The subject of assay [2] is SMMC-7721. Nature of the assay: Cytotoxicity against human SMMC7721 cells assessed as decrease in cell viability after 48 hrs by MTS assay. The conditions noted are these: SMMC-7721, 48 h. The method, boiled down:
as §1

In assay [3] the test system is HeLa. Nature of the assay: Cytotoxicity against human HeLa cells assessed as decrease in cell viability after 48 hrs by MTS assay. The method, boiled down: as §1
Assay [4] has as its system HL-60. The experiment in a line: Cytotoxicity against human HL60 cells assessed as decrease in cell viability after 48 hrs by MTS assay. The conditions noted are these: HL-60, 48 h. The method, boiled down: as §1
In assay [5] the test system is MCF7. The experiment in a line: Cytotoxicity against human MCF7 cells assessed as decrease in cell viability after 48 hrs by MTS assay. The conditions noted are these: MCF7, 48 h. The method, boiled down: as §1
The test system of assay [6] is A549. Nature of the assay: Cytotoxicity against human A549 cells assessed as decrease in cell viability after 48 hrs by MTS assay. The conditions noted are these: A549, 48 h. Put shortly: as §1

Some results are limits rather than exact numbers.

`C=C1[C@@H]([C@H](C)CC(=O)/C=C(\C)C(=O)O)CC[C@@]2(C)C3=CC[C@H]4C(C)(C)[C@H](OC(C)=O)CC[C@]4(C)[C@@H]3C[C@@H]12`: the IC50 in assay [1] was 5.99 µM; in assay [2], 11.6 µM; in assay [3], 7.77 µM; in assay [4], 3.11 µM; in assay [5], 4.61 µM; in assay [6] it was 13 µM.

As to `CC(=O)O[C@@H]1CC[C@]2(C)[C@@H]3CC4=C(CO)[C@@H]([C@H](C)CC/C=C(/C)C(=O)O)CC[C@@]4(C)C3=CC[C@H]2C1(C)C`, the IC50 in assay [1], in assay [2], in assay [3], in assay [4], in assay [5] and in assay [6] was more than 10 µM each time.

On to `C=C1[C@@H]([C@H](C)CC/C=C(/C)C(=O)O)CC[C@]2(C)[C@H]1C[C@H]1[C@@]3(C)CCC(=O)C(C)(C)[C@@H]3C[C@@H]3O[C@@]312`, for which the concentration for half-maximal inhibition (IC50) in assay [1], in assay [2], in assay [3], in assay [4], in assay [5] and in assay [6] was more than 10 µM in each case.

Turning to `C=C1[C@@H]([C@H](C)CC/C=C(/C)C(=O)O)CC[C@@]2(C)C3=CC[C@H]4C(C)(C)[C@H](O)CC[C@]4(C)[C@@H]3C[C@@H]12`, the IC50 in assay [1], in assay [2], in assay [3], in assay [4], in assay [5] and in assay [6] was more than 10 µM in each case.

As to `C=C1[C@@H]([C@H](C)CC/C=C(/C)C(=O)O)CC[C@@]2(C)C3=CC[C@H]4C(C)(C)C(=O)CC[C@]4(C)[C@@H]3C[C@@H]12`, the IC50 in assay [1], in assay [2], in assay [3], in assay [4], in assay [5] and in assay [6] was more than 10 µM throughout.

In the case of `C=C1[C@@H]([C@H](C)CC/C=C(/C)C(=O)O)CC[C@@]2(C)C3=CC[C@H]4C(C)(C)[C@@H](O)CC[C@]4(C)[C@@H]3C[C@@H]12`, the IC50 in assay [1], in assay [2], in assay [3], in assay [4], in assay [5] and in assay [6] was more than 10 µM throughout.

For `C/C(=C/CC[C@@H](C)C1=C(CO)[C@@H]2C[C@@H]3C(=CC[C@H]4C(C)(C)C(=O)CC[C@]34C)[C@]2(C)CC1)C(=O)O`, the IC50 in assay [1], in assay [2], in assay [3], in assay [4], in assay [5] and in assay [6] was more than 10 µM each time.

As for `CC(=O)O[C@H]1C(=O)[C@@]2(C)[C@H]([C@H](OC(=O)c3ccccc3)[C@]3(O)C[C@H](OC(=O)[C@H](O)[C@@H](NC(=O)c4ccccc4)c4ccccc4)C(C)=C1C3(C)C)[C@]1(OC(C)=O)CO[C@@H]1C[C@@H]2O` [PACLITAXEL], the IC50 in assay [1], in assay [2], in assay [3], in assay [4], in assay [5] and in assay [6] was less than 0.008 µM throughout.

`C=C1[C@@H]([C@H](C)CC/C=C(/C)C(=O)O)CC[C@@]2(C)C3=CC(=O)[C@H]4C(C)(C)[C@H](OC(C)=O)CC[C@]4(C)[C@@H]3C[C@@H]12`: the IC50 in assay [1], in assay [2], in assay [3], in assay [4], in assay [5] and in assay [6] was more than 10 µM each time.

`C=C1[C@@H]([C@H](C)C[C@@H]2C=C(C)C(=O)O2)CC[C@@]2(C)C3=CC[C@H]4C(C)(C)[C@H](O)CC[C@]4(C)[C@@H]3C[C@@H]12`: the IC50 in assay [1] was 25.4 µM; in assay [2], more than 40 µM; in assay [3] it was 18.6 µM; in assay [4], 7.36 µM; in assay [5] it was 13.6 µM; in assay [6] it was more than 40 µM.

For `CC(=O)O[C@@H]1CC[C@]2(C)[C@@H]3C[C@H]4C(C=O)=C([C@H](C)CC/C=C(/C)C(=O)O)CC[C@@]4(C)C3=CC[C@H]2C1(C)C`, the IC50 in assay [1], in assay [2], in assay [3], in assay [4], in assay [5] and in assay [6] was more than 10 µM in each case.

Regarding `C=C1[C@@H]([C@H](C)C[C@H]2C=C(C)C(=O)O2)CC[C@@]2(C)C3=CC[C@H]4C(C)(C)[C@H](O)CC[C@]4(C)[C@@H]3C[C@@H]12`, the IC50 in assay [1] turned out to be 20.1 µM; in assay [2], 25 µM; in assay [3], 12.3 µM; in assay [4], 10.4 µM; in assay [5], 15.6 µM; in assay [6], 27.1 µM.

As for `CC(=O)O[C@@H]1CC[C@]2(C)[C@@H]3C[C@H]4C(CO)=C([C@H](C)CC/C=C(/C)C(=O)O)CC[C@@]4(C)C3=CC[C@H]2C1(C)C`, the IC50 in assay [1], in assay [2], in assay [3], in assay [4], in assay [5] and in assay [6] was more than 10 µM throughout.

For the molecule `C=C1[C@@H]([C@H](C)C[C@@H](O)/C=C(\C)C(=O)O)CC[C@@]2(C)C3=CC[C@H]4C(C)(C)[C@H](OC(C)=O)CC[C@]4(C)[C@@H]3C[C@@H]12`, the IC50 in assay [1], in assay [2], in assay [3], in assay [4], in assay [5] and in assay [6] was more than 10 µM throughout.

Consider `CC(=O)O[C@@H]1CC[C@]2(C)[C@@H]3C[C@H]4[C@@](C)(O)[C@@H]([C@H](C)CC/C=C(/C)C(=O)O)CC[C@@]4(C)C3=CC[C@H]2C1(C)C`, for which the IC50 in assay [1], in assay [2], in assay [3], in assay [4], in assay [5] and in assay [6] was more than 10 µM in each case.

Usually IC50 stands for the point on the concentration scale where inhibition reaches its midpoint.

(Values after ChEMBL document CHEMBL4000161, “Rearranged 6/6/5/6-Fused Triterpenoid Acids from the Stems of Kadsura coccinea” (J Nat Prod, 2016).)
